ChEMBL document CHEMBL3112513, “Synthesis, docking and pharmacological evaluation of novel indole based potential atypical antipsychotics” (2014)
The source made the active and inactive calls. The rule behind the calls is not given here.

Experiments:
Mus musculus [1] = assay: Antipsychotic activity in albino lyka mouse assessed as reversal of apomorphine-induced stereotypy at 2 to 7.5 mg/kg, ip administered 10 mins prior to apomorphine challenge measured 10 to 30 mins post challenge; type: functional, organism-based
Method in brief: (§1)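 Mice (same animals as the climbing test) dosed ip with test agent, saline vehicle or clozapine; apomorphine 2.5 mg/kg given 10 min later. Each mouse was placed in an inverted 500 ml beaker for 60 s at 10, 15, 20, 25 and 30 min post-apomorphine. Scored 1 (rearing, sniffing, grooming) or 2 (licking, biting). Three doses per compound, chosen by initial titration.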

Mus musculus [2] = assay: Antipsychotic activity in ip dosed albino lyka mouse assessed as reversal of apomorphine-induced mesh climbing response administered 10 mins prior to apomorphine challenge measured 10 to 30 mins post challenge; type: functional
Method in brief: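 Test agent, saline or clozapine given ip; apomorphine 2.5 mg/kg ip 10 min later. Mice were placed in a mesh cage for 60 s at 10, 15, 20, 25 and 30 min post-apomorphine, with a naive baseline recorded first. Climbing scored 1 (one to three paws on mesh) or 2 (all four paws). Mean score per group.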

Mus musculus [3] = assay: Antipsychotic activity in albino lyka mouse assessed as reversal of apomorphine-induced stereotypy at 5 to 10 mg/kg, ip administered 10 mins prior to apomorphine challenge measured 10 to 30 mins post challenge; type: functional, organism-based; method in brief: as §1
Mus musculus [4] = assay: Antipsychotic activity in albino lyka mouse assessed as reversal of apomorphine-induced stereotypy at 2.5 to 7.5 mg/kg, ip administered 10 mins prior to apomorphine challenge measured 10 to 30 mins post challenge; type: functional, organism-based; method in brief: as §1
Mus musculus [5] = assay: Antipsychotic activity in albino lyka mouse assessed as reversal of apomorphine-induced stereotypy at 2.5 to 5 mg/kg, ip administered 10 mins prior to apomorphine challenge measured 10 to 30 mins post challenge; type: functional, organism-based
Method in brief: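 Mice given test compound, vehicle or clozapine i.p., then apomorphine 2.5 mg/kg i.p. 10 min later. Each mouse placed in an inverted 500 ml beaker for 60 s at 10, 15, 20, 25 and 30 min after apomorphine. Scored 1 (rearing, sniffing, grooming) or 2 (licking, biting), reported as mean score. Same mice as mesh-climbing test. Three dose levels, chosen by initial titration.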

Compound	Activity (Mus musculus [1])	ED50 (Mus musculus [2]) [mg/kg]	Activity (Mus musculus [3])	Activity (Mus musculus [4])	Activity (Mus musculus [5])
Clc1ccc(NCCCOc2ccc(-c3cc4ccccc4[nH]3)cc2)cc1	inactive	1.8			
Clc1ccccc1NCCCOc1ccccc1-c1cc2ccccc2[nH]1		6.23	inactive		
COc1ccc(NCCCOc2ccc(-c3cc4ccccc4[nH]3)cc2)cc1		1.9		Active	
COc1ccccc1NCCCOc1ccc(-c2cc3ccccc3[nH]2)cc1		1.7		Active	
Clc1ccccc1NCCCOc1ccc(-c2cc3ccccc3[nH]2)cc1	inactive	1.6			
CN1CCN(C2=Nc3cc(Cl)ccc3Nc3ccccc32)CC1 [CLOZAPINE]		3.07			inactive
Clc1ccc(NCCCOc2ccccc2-c2cc3ccccc3[nH]2)cc1		7.23	inactive		
